Reference: ChEMBL document CHEMBL1129794, “Synthesis and evaluation of 2-[(5-methylbenz-1-ox-4-azin-6-yl)imino]imidazoline, a potent, peripherally acting alpha 2 adrenoceptor agonist” (J Med Chem, 1996)

Assays:
[1] = biological target: T1, Alpha-2C adrenergic receptor (Homo sapiens, UniProt P18825); test: Compound was tested in vitro for binding affinity against Alpha-2C adrenergic receptor from cloned human C-2 receptor transfected into Chinese hamster ovary (CHO) cells; assay type: cell-based
T1 sequence (P18825 whole entry): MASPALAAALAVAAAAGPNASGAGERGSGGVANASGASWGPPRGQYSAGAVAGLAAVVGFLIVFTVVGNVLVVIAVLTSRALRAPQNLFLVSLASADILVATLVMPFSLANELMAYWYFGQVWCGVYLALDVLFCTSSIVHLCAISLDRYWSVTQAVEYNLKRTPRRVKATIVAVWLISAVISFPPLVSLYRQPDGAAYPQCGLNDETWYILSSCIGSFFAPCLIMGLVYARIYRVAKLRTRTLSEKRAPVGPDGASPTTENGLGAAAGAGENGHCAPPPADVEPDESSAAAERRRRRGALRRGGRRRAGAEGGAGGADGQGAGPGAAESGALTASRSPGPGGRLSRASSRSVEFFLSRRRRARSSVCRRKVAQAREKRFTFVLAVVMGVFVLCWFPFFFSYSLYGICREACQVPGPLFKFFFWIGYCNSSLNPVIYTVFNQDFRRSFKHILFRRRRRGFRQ
Procedure, shortened: (§1)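 Membrane binding using cloned receptors expressed in transfected CHO cells: alpha-2A human C-10, alpha-2B rat RNG, alpha-2C human C-2.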

[2] = biological target: T2, Adrenergic receptor alpha-1 (Homo sapiens, UniProt P35348+P25100+P35368); test: Compound was tested for binding affinity based on dissociation constant of Alpha-1 adrenergic receptor; assay type: protein assay
T2 sequence (P35348 whole entry): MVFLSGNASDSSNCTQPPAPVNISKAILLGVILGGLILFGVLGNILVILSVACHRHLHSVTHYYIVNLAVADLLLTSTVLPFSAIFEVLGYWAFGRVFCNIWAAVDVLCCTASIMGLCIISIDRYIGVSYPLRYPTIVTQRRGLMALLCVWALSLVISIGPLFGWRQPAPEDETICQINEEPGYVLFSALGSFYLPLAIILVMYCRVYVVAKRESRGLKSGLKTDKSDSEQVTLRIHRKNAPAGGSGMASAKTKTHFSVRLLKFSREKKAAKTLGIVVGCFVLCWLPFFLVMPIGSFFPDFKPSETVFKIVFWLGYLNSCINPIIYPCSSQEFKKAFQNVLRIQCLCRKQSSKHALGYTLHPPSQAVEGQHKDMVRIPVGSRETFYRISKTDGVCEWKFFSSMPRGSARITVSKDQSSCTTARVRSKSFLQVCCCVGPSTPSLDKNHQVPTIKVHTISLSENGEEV
T2 sequence (P25100 whole entry): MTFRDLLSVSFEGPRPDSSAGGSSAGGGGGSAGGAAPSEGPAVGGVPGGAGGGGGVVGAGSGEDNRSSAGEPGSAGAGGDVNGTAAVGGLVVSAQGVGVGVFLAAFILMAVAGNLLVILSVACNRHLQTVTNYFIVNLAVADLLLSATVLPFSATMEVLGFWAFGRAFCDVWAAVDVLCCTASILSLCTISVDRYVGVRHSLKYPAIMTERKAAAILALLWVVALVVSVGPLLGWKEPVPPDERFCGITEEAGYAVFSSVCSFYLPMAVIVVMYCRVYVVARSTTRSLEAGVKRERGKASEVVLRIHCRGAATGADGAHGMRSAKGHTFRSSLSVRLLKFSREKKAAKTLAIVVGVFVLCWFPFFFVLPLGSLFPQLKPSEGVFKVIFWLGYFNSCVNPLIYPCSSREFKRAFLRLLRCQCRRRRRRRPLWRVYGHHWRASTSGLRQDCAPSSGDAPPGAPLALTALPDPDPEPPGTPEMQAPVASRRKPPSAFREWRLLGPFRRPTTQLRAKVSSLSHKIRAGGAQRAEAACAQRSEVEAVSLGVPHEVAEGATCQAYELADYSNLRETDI
T2 sequence (P35368 whole entry): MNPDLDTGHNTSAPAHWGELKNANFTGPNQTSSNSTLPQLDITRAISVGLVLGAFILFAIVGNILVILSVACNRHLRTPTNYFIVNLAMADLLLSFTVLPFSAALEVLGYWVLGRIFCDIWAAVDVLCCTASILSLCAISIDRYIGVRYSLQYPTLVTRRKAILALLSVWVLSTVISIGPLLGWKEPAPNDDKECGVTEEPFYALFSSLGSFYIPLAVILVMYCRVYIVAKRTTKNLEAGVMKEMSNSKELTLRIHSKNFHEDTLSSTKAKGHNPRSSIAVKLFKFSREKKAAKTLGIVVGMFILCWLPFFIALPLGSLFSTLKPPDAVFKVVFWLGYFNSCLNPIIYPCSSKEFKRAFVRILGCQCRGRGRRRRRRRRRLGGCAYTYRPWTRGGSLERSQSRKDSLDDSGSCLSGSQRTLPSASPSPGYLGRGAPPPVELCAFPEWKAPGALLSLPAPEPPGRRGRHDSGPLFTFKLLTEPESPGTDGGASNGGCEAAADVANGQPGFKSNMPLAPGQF

[3] = pKa value determined in the presence of the partition solvent for guanidine subunit.; assay type: physicochemical
Procedure, shortened: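 Potentiometric titration: compound dissolved, solution titrated to predetermined final pH; pKa measured in water and again with octanol or dodecane added before titration; log P derived from shift between aqueous pKa and pKa in presence of partition solvent.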

[4] = biological target: T3, Alpha-2A adrenergic receptor (Homo sapiens, UniProt P08913); test: Compound was tested in vitro for binding affinity against Alpha-2A adrenergic receptor from cloned human C-10 receptor transfected into Chinese hamster ovary (CHO) cells; assay type: cell-based; procedure, shortened: as §1
T3 sequence (P08913 whole entry): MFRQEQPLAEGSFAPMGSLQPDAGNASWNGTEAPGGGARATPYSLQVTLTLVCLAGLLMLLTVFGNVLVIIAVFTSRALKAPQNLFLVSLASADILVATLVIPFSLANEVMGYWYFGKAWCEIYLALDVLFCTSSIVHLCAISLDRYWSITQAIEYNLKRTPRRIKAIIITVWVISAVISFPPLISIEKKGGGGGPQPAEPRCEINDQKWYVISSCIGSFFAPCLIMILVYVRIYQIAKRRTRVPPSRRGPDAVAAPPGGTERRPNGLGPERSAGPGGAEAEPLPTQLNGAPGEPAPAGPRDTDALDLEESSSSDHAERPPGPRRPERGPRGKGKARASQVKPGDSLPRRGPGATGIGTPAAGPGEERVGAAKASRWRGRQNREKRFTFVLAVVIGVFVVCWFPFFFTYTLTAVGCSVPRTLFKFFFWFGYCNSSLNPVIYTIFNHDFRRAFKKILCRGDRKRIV

[5] = biological target: T4, Alpha-2B adrenergic receptor (Rattus norvegicus, UniProt P19328); test: Compound was tested in vitro for binding affinity against Alpha-2B adrenergic receptor from cloned rat RNG receptor transfected into Chinese hamster ovary (CHO) cells; assay type: cell-based; procedure, shortened: as §1
T4 sequence (P19328 whole entry): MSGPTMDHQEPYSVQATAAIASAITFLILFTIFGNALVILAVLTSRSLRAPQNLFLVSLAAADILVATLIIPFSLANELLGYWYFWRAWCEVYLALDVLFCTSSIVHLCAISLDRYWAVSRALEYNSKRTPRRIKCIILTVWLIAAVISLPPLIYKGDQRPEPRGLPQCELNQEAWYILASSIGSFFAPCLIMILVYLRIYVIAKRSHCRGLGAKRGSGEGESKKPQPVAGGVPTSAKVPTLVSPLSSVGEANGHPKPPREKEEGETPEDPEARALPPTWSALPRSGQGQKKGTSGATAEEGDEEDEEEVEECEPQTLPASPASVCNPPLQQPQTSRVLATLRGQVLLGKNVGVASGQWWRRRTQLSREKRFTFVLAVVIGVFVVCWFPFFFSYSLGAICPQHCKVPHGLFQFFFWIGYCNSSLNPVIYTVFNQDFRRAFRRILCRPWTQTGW

[6] = biological target: T5, Adrenergic receptor alpha-2 (Homo sapiens, UniProt P08913+P18825+P18089); test: Compound was tested for concentration that produced 50% contractile response relative to maximum response to norepinephrine for Alpha-2 adrenergic receptor in rabbit vas deferens; assay type: functional, tissue-based, Oryctolagus cuniculus; settings: target entry is the homologue from another species
T5 sequence (P08913 whole entry): T3 sequence (P08913 whole entry)
T5 sequence (P18825 whole entry): T1 sequence (P18825 whole entry)
T5 sequence (P18089 whole entry): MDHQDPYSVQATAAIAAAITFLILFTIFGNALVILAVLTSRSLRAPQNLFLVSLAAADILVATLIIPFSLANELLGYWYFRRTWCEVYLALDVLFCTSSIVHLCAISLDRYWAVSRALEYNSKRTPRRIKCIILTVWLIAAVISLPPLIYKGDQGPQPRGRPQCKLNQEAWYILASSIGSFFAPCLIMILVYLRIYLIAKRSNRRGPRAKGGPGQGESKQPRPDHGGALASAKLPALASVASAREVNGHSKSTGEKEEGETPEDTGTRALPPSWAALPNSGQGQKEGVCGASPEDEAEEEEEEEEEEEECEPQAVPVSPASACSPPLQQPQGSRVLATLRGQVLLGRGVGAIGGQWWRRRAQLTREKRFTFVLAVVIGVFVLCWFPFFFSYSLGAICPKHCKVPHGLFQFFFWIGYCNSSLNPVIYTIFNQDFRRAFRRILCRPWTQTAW

| Ki [1] [nM] | Ki [2] [nM] | pKa [3] | EC50 [6] [nM] | Structure (SMILES) | Ki [4] [nM] | Ki [5] [nM] |
| --- | --- | --- | --- | --- | --- | --- |
| 30 | 180 | – | – | Nc1cc(Cl)c(N=C2NCCN2)c(Cl)c1 [APRACLONIDINE] | – | – |
| 120 | – | 11.3 | 3.5 | Cc1c(NC2=NCCN2)ccc2c1NCCN2 | – | – |
| – | 470 | 11.1 | 1.2 | Cc1c(NC2=NCCN2)ccc2c1NCCO2 | – | – |

| Structure (SMILES) | Ki [1] [nM] | Ki [2] [nM] | pKa [3] | EC50 [6] [nM] | Ki [4] [nM] | Ki [5] [nM] |
| --- | --- | --- | --- | --- | --- | --- |
| Cc1c(NC2=NCCN2)ccc2nccnc12 | 27 | – | 9.4 | 0.26 | 2 | 17 |
